According to paper PMC9118414 (ACS Omega, 2022):

Legend:
Assay in all cases: Acute cytotoxicity, sulforhodamine B
Format in all cases: cell-based
[1] = test system: A549 nonsmall cell lung carcinoma; settings: Homo sapiens, A549, 72 h, read-out: IC50 on cell viability, A549
[2] = test system: HEK293 human embryonic kidney cells; settings: HEK293, 72 h, read-out: IC50 on cell viability, HEK293
[3] = test system: HL60 promyelocytic leukemia; settings: Homo sapiens, HL-60, 72 h, read-out: IC50 on cell viability, HL60
[4] = test system: peripheral blood mononuclear cells (PBMC); settings: Homo sapiens, 72 h, read-out: IC50 on cell viability, PBMC
Outline: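 PBMC were collected from healthy volunteers and kept in RPMI 1640 with 10% FBS and antibiotics at 37 °C, 5% CO2. 1.0 × 10^5 cells were exposed to various test-compound concentrations for 72 h. Viability read by sulforhodamine B assay. IC50 derived by curve fitting; values are means of three independent experiments.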

[5] = test system: PC3 prostate adenocarcinoma; settings: Homo sapiens, 72 h, read-out: IC50 on cell viability, PC3

**Q.** With `COc1cccc2c1C(=O)c1c(O)c3c(c(O)c1C2=O)C[C@@](O)(C(=O)CO)C[C@@H]3O[C@H]1C[C@H](N)[C@H](O)[C@H](C)O1` [Doxorubicin] as the compound, how does the IC50 [1] read?
**A.** 1800 ± 900 nM

**Q.** And the IC50 [2]?
**A.** 4800 ± 2000 nM

**Q.** What about the IC50 [3] of the same compound?
**A.** 70 ± 40 nM

**Q.** And the IC50 [4]?
**A.** 5200 ± 1800 nM

**Q.** What about the IC50 [5] of the same compound?
**A.** 2700 ± 1300 nM
